Source: article PMC4359053 (Journal of medicinal chemistry, 2015)
Read-outs that look alike come from different tables or passages of the source.

Legend:
BR+ and BR- cell lines = test: internalization of fluorescence-labeled paclitaxel by CFM and flow cytometry; type: cell-based; settings: Figure S1
How it was run: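 After probe exposure, cells trypsinised if needed, washed twice in PBS and resuspended in PBS. Flow cytometry: 488 nm excitation, emission at 530 nm (30 nm bandpass, 515–545 nm), about 10,000 cells counted per experiment, FITC fluorescence distribution analysed. Confocal: two-photon laser-scanning microscope, 488 nm excitation, emission 527 ± 23 nm (505–550 nm bandpass), cells on uncoated coverslip slide.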

[1] = tested on: MX-1 human breast carcinoma cell line (BR+); test: standard MTT cytotoxicity assay, continuous incubation; type: cell-based
[2] = tested on: ID8 murine ovarian carcinoma cell line (BR+); test: as above; type: cell-based; settings: read-out: Cytotoxicity IC50, ID8; incubation at 37 °C for 48 h
[3] = tested on: L1210FR murine lymphocytic leukemia cell line (BR+); test: as above; type: cell-based
[4] = tested on: L1210 murine lymphocytic leukemia cell line (BR−); test: as above; type: cell-based; settings: read-out: Cytotoxicity IC50, L1210; incubation at 37 °C for 48 h
[5] = tested on: WI38 human lung fibroblast cell line (BR−); test: as above; type: cell-based
[6] = tested on: BR+ cancer cell lines (MX-1, L1210FR, ID8); test: MTT cytotoxicity, text summaries pooled over BR+ cancer cell lines; type: cell-based
How it was run: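 Adherent cells seeded at 8,000–10,000/well and held 24 h at 37 °C before dosing; leukemia cells at 0.5–0.8 × 10^4/well suspended directly in test solutions. Final 0.5–5,000 nM from DMSO stocks, 37 °C, 5% CO2, 48 h or 72 h. Assay 2: 24 h exposure, PBS wash, GSH-OEt (6 equiv. to conjugate) added, further 48 h. MTT 0.5 mg/mL in PBS, 3 h, 37 °C.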

[7] = tested on: MX-1 human breast carcinoma cell line (BR+); test: MTT Assay 2: 24 h incubation, PBS wash, GSH-OEt addition, further 48 h; type: cell-based; settings: read-out: Cytotoxicity IC50, MX-1, Assay 2, GSH-OEt (6 equiv.), additional 48 h
How it was run: (§1)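 Cells grown in supplemented RPMI-1640 (5% FBS, 5% NuSerum, 1% PenStrep) at 37 °C, 5% CO2, then seeded at 0.5–1.5 × 10^4 cells/well. Test compound (from DMSO stock; DMSO ≤1%) was added for 24 h at 37 °C. Medium was then removed, cells were washed with PBS, and GSH-OEt (6 equiv. to conjugate) in fresh medium was added for 48 h more (72 h total). MTT (0.5 mg/mL, 3 h), formazan dissolved in acidic isopropanol/Triton X-100, A570. IC50 from four-parameter logistic fit; triplicate.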

[8] = tested on: L1210FR murine lymphocytic leukemia cell line (BR+); test: as above; type: cell-based; settings: read-out: Cytotoxicity IC50, L1210FR, Assay 2, GSH-OEt (6 equiv.), additional 48 h
How it was run: as §1

[9] = tested on: L1210FR murine lymphocytic leukemia cell line (BR+); test: MTT Assay 3: 24 h incubation, GSH-OEt addition without washing, further 48 h; type: cell-based; settings: read-out: Cytotoxicity IC50, L1210FR, Assay 3, GSH-OEt (6 equiv.) added without wash, additional 48 h
How it was run: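 L1210FR suspension cells in supplemented RPMI-1640 were exposed to test compound at 37 °C for 24 h; DMSO ≤1%. GSH-OEt (6 equiv.) in medium was then added directly, without washing, for a further 48 h (72 h total). Viability was read by MTT (0.5 mg/mL in PBS, 3 h, 37 °C), solubilized in 0.1 N HCl/isopropanol with 10% Triton X-100, at 570 nm. IC50 by four-parameter logistic fit; triplicate runs.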

L1210 (BR−) cells = test: internalization by confocal fluorescence microscopy and flow cytometry; type: cell-based, murine; settings: 5 µM, 37 °C
WI38 (BR−) cells = test: as above; type: cell-based, human; settings: 5 µM, 37 °C
[10] = tested on: BR+ cancer cell lines (L1210FR, MX-1, ID8); test: internalization by confocal fluorescence microscopy and flow cytometry; type: cell-based; settings: 5 µM, 37 °C
How it was run: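 Adherent cells were seeded at 5 × 10^5 cells/mL overnight, then given medium containing 5 µM fluorescent probe. For leukemia cells, 1 mM DMSO stock was spiked into fresh suspensions to 5 µM final. Incubation ran 30 min–24 h at 37 °C; cells were then trypsinized as needed and washed twice in PBS. Flow cytometry used 488 nm excitation, 515–545 nm emission, ~10,000 cells. Confocal imaging used 488 nm excitation, 505–550 nm bandpass, 63× water objective.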

[11] = read-out: Cytotoxicity IC50, MX-1, Assay 1, 37 °C, 72 h, no GSH-OEt
[12] = read-out: Cytotoxicity IC50, MX-1, incubation at 37 °C for 48 h
[13] = read-out: Cytotoxicity IC50, L1210FR, Assay 1, 37 °C, 72 h, no GSH-OEt
[14] = read-out: Cytotoxicity IC50, L1210FR, incubation at 37 °C for 48 h
[15] = read-out: Cytotoxicity IC50, WI38, Assay 1, 37 °C, 72 h, no GSH-OEt
[16] = read-out: Cytotoxicity IC50, WI38, incubation at 37 °C for 48 h

Row | Molecule | internalization across BR+ and BR- cell lines (BR+ and BR- cell lines) | IC50 [1, 11] [nM] | IC50 [1, 12] [nM] | IC50 [2] [nM] | IC50 [3, 13] [nM] | IC50 [3, 14] [nM] | IC50 [4] [nM] | IC50 [5, 15] [nM] | IC50 [5, 16] [nM] | IC50 ([6]; read-out: Cytotoxicity IC50, MX-1 and L1210FR, free drug, range, 72 h incubation (Assay 1)) [nM] | IC50 [7] [nM] | IC50 [8] [nM] | IC50 [9] [nM] | potency times lower than free taxoid 3 against three BR+ cancer cell lines ([6]; 48 h incubation) | cancer cell selectivity (BR-specificity), BR+ cancer cells vs BR− WI38 cells ([6]; Assay 2) | IC50 ([6]; read-out: Cytotoxicity IC50, BR+ cancer cells (MX-1, L1210FR), Assay 2, range, 24 h, PBS wash, GSH-OEt, additional 48 h) [nM] | internalization into L1210 cells (L1210 (BR−) cells) | internalization into WI38 cells (WI38 (BR−) cells) | internalization into BR+ cancer cell lines [10]
1 | 7-(4-Fluoresceinyl)butanoylpaclitaxel [compound 6] | nonspecific internalization |  |  |  |  |  |  |  |  |  |  |  |  |  |  |  |  |  | 
2 | CC(=O)O[C@@]12CO[C@@H]1C[C@H](O)[C@@]1(C)C(=O)[C@H](OC(=O)C3CC3)C3=C(C)[C@@H](OC(=O)[C@H](O)[C@H](C=C(C)C)NC(=O)OC(C)(C)C)C[C@@](O)([C@@H](OC(=O)c4ccccc4)[C@H]21)C3(C)C [Taxoid 3, SB-T-1214, reference compound] |  | 2.66 ± 0.16 | 4.13 ± 2.59 | 0.17 ± 0.14 | 2.32 ± 1.41 | 4.18 ± 1.8 | 7.05 ± 1.38 | 4.89 ± 2.24 | 5.23 ± 0.27 | 2.32 to 2.66 |  |  |  |  |  |  |  |  | 
3 | Biotin-(SS-Linker)-SB-T-1214 [conjugate 4] |  | 4.66 ± 0.87 | 15.4 ± 4.2 | 4.32 ± 1.58 | 12.3 ± 2.8 | 13.4 ± 6.8 | 481 ± 34 | 645 ± 97 | 670 ± 89 |  | 3.85 ± 0.14 | 5.15 ± 2.85 | 2.92 ± 2.34 | 3–30 times | two-orders of magnitude difference | 3.85 to 6.6 |  |  | 
4 | Biotin-NH-PEG3-(CH2)2-NH-FITC [probe 5] |  |  |  |  |  |  |  |  |  |  |  |  |  |  |  |  | no appreciable internalization | no appreciable internalization | highly target-specific and efficient internalization
